OX1R antag-1: antagonists of human orexin 1 receptor. O43613. CHO/OX1R cells, Fluo-8 calcium fluorescence, orexin A. inhibition, % at 5 µM. 330,000 compounds, 0.43% hits. AID 434989;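 active = inhibition above its plate's threshold, mean inhibition of all tested compounds on the plate plus 3 SD, cut at about 37% in these data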
Target sequence (O43613 whole entry, looked up): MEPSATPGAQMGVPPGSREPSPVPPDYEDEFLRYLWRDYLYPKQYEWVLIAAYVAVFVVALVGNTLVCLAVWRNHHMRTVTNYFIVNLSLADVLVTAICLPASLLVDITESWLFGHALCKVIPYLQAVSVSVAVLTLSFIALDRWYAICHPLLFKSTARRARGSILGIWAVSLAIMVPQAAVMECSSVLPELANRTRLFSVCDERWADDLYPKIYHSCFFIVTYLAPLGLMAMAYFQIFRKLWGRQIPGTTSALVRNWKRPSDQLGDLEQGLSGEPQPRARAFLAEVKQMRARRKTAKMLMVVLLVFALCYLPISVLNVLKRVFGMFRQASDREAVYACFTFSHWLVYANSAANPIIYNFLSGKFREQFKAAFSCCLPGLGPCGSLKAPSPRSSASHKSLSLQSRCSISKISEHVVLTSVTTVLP
CHO parental Ca: counter-screen for OX1R antagonists: effect in parental CHO cells | parental CHO-K1, ATP-induced calcium, Fluo-8 fluorescence | inhibition, % at 5.6 µM | 330,000 compounds, 0.63% hits | AID 463079;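 active = inhibition above that plate's mean sample inhibition plus 3 SD, cut at about 26% in these data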
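Assay system: untransfected parental CHO cell line. Also added: ATP agonist challenge. Dosing: one dose, 5.6 µM nominal. Measured by: Fluo-8 fluorescence. Read-out: % inhibition. Benchmarks: ATP wells versus no-ATP DMSO wells. Repeats: no replicates.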
EP2 modulator: modulates human prostaglandin E2 receptor EP2 signaling; P43116; EP2-expressing cells, cAMP HTRF FRET, PGE2 co-stimulation; induction, % at 25 µM; 260,000 compounds, 0.83% hits;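 active = compounds whose cAMP rise, as percent of the full-agonist control response, exceeds 60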;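 note: rat C6 glioma line stably carrying human EP2 under a CMV promoter; the protocol text gives 20 µM as final concentration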
GPR7 antagonist: human neuropeptides B/W receptor 1 antagonism; P48145; GPR7-expressing cells, fluorescence antagonist assay; inhibition, % at 4.4 µM; 290,000 compounds, 1.1% hits; AID 1861; in the data active = inhibition above about 16%, passing the limit was not always enough;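 note: cells stimulated with the agonist NPW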
OX1R antag-2: OX1R (human) antagonism; 330,000 compounds, 1.8% hits; AID 485270; OX1R-expressing cells, FRET antagonist read-out; inhibition, % at 6.6 µM; O43613; in the data active = inhibition mostly above about 38%, no sharp cut-off; inactive = mostly below about 40%
EP2 antag: blocks the human prostaglandin E2 receptor EP2; C6 glioma cells expressing human EP2, cAMP TR-FRET; cells stimulated with saturating PGE2; P43116; 260,000 compounds, 0.52% hits; inhibition, % at 25 µM;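 active = percent inhibition above 40 after rounding to a whole number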;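 note: rat C6 glioma host cells with rolipram phosphodiesterase inhibitor present; the protocol text gives 20 µM as final concentration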
OX1R Ca confirm: confirmation of human orexin 1 receptor antagonists; inhibition, % at 5 µM; shares compounds with OX1R antag-1; CHO/OX1R cells, orexin A calcium Fluo-8 fluorescence; 1,100 compounds, 38% hits; in the data active = inhibition above about 29%
CHO Ca counter: signal in parental CHO cells, OX1R antagonist counter-screen; 1,100 compounds, 9.3% hits; shares compounds with OX1R antag-1; inhibition, % at 5.6 µM; parental CHO-K1, ATP-induced calcium, Fluo-8 fluorescence;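 active = inhibition above a per-plate limit, the mean inhibition of that plate's test compounds plus 3 SD, cut at about 25% in these data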
Numbers stand for hits; – = inactive; · = no result shown. Hits are enriched below; roughly 3.7% of the tested compounds scored in any of these assays.

SMILES	OX1R antag-1	CHO parental Ca	EP2 modulator	GPR7 antagonist	OX1R antag-2	EP2 antag	OX1R Ca confirm	CHO Ca counter
CC(C)C(NC(=O)Cc1ccccc1)C(=O)N1CCN(c2cccc(Cl)c2)CC1 (stereo unspecified)	41	–	·	·	–	·	–	–
COc1ccc(NC(=O)c2cc(-c3ccccc3Cl)on2)cc1OC	–	–	–	–	–	–	30	–
CC1CCC2C(=O)N(c3cc(Cl)ccc3OC(=O)c3ccco3)C(=O)C2C1 (stereo unspecified)	·	·	·	–	·	·	·	·
O=c1cnn(C2CCCO2)c(=O)[nH]1 (stereo unspecified)	·	·	–	·	·	–	·	·
COc1cc2cnc(-c3ccsc3)cc2cc1OC	–	–	·	·	–	·	·	·
COC(C(=O)Nc1cc([N+](=O)[O-])ccc1C)c1ccccc1 (stereo unspecified)	–	–	–	–	–	–	·	·
CC(/C=C/c1ccc(C)o1)=C\C(=O)O	–	–	–	–	–	–	·	·
c1ccc(CNc2ccccn2)cc1	–	–	·	–	–	·	·	·
CSc1ccc(/C=C/C(=O)OCC(=O)NC2CCS(=O)(=O)C2)cc1 (stereo unspecified)	–	–	·	·	–	·	·	·
COc1cc(Cl)c(C)cc1NC(=O)COC(=O)C(NS(=O)(=O)c1ccc(Cl)cc1)C(C)O (stereo unspecified)	–	–	–	–	–	–	·	·
CCc1cc(C(=O)NNC(=S)Nc2ccccc2C)cs1	–	–	–	–	–	–	·	·
CCOC(=O)CSc1nnc2c3ccccc3n(C)c2n1	–	–	·	–	–	·	·	·
Cc1cc(C)cc(N(CCC#N)C(=O)COC(=O)CN2C(=O)NC(C)(C)C2=O)c1	–	–	·	·	–	·	·	·
O=C(O)c1ccc(/C=C/C(=O)c2ccc3c(c2)OCCCO3)cc1	–	–	·	–	–	·	·	·
COc1ccc(-c2cc(-c3ccc(OC)c(OC)c3)n[nH]2)c(O)c1	–	–	–	–	–	–	–	–
CCCCOc1ccc(CSCCN)cc1Cl	–	–	–	–	–	–	·	·
Cc1ccc(/C=N/NC(=O)c2nnn(-c3nonc3N)c2CN(C)C)s1	–	–	·	–	–	·	·	·
O=C(NCCN1C(=O)S/C(=C\c2ccccc2)C1=O)c1cc(S(=O)(=O)N2CCOCC2)c(Cl)cc1Cl	–	–	–	–	–	–	59	–
CCCCn1c(=O)[nH]c2nc3cc(N)ccc3nc2c1=O	61	–	–	–	–	–	35	29
COc1ccccc1OCC(=O)Nc1c2c(nn1-c1ccc(C)cc1)CS(=O)(=O)C2	–	–	·	·	–	·	·	·
O=C(NCc1ccco1)c1cc2cc3ccc(Cl)cc3nc2o1	–	–	–	–	–	–	·	·
O=C(NCc1ccc(F)cc1)c1cnccn1	–	–	·	–	–	·	·	·
Cc1ccc2cc(C#N)c(SCC(=O)Nc3ccccc3Cl)nc2c1C	·	·	–	·	·	–	·	·
COc1ccc(C)cc1NC(=O)c1cc2ccccc2o1	–	–	–	–	–	–	·	·
COC(=O)c1ccc2c(c1)C(C)(C)C(/C=C/c1ccc(O)cc1)=[N+]2C	–	–	–	–	–	–	66	52
SMILES	OX1R antag-1	CHO parental Ca	EP2 modulator	GPR7 antagonist	OX1R antag-2	EP2 antag	OX1R Ca confirm	CHO Ca counter
Cn1c(N)c(C(=O)c2ccc(Cl)cc2)c(=O)n(C)c1=O	–	–	–	–	–	–	·	·
COc1cccc(NC(=O)CCNS(=O)(=O)c2cccc3nsnc23)c1	–	–	–	–	–	–	·	·
C[C@@H](CSc1ccc(Br)cc1)CN1CC[C@H](NC(=O)OCc2ccccc2)CCC1=O	53	–	·	·	–	·	–	–
O=P(OC1CCCCC1)(OC1CCCCC1)C(O)c1ccc(Cl)cc1Cl (stereo unspecified)	–	–	–	–	–	–	·	·
COc1ccc(C(=O)/C(C#N)=N/Nc2ccc([N+](=O)[O-])cc2)cc1	–	–	–	–	–	–	–	55
COc1ccc(NC(=O)C2CCCN2S(=O)(=O)c2ccc(C)cc2)cc1 (stereo unspecified)	–	–	–	–	–	–	·	·
COC(=O)c1c(-c2ccc(N(C)C)cc2)sc2ccc(OC)cc12	65	–	·	·	–	·	–	–
O=C(CCc1ccncc1)NC1CCCc2c1cnn2-c1cc(F)cc(F)c1 (stereo unspecified)	46	–	·	–	–	·	–	–
Cc1cc(C)n(-c2nc(-c3cccc(Cl)c3)cs2)n1	41	–	–	–	–	–	–	–
Nc1nc[nH]c(=O)c1N=Cc1ccccc1	–	–	–	–	–	–	·	·
CCC(C)c1ccc(NC(=O)N2CCOCC2)cc1 (stereo unspecified)	–	–	·	–	–	·	·	·
COc1ccc(CNC(=O)c2cc(-n3cnnc3)ccc2Cl)cc1	–	–	–	–	–	–	·	·
CCOC(=O)c1ccc2[nH]c3c(c2c1)CCCC3O (stereo unspecified)	–	–	–	–	–	–	·	·
Cn1cnnc1SCC(=O)n1c2ccccc2c2ccccc21	–	–	–	–	–	–	·	·
Cc1ccc(S(=O)(=O)N2C[C@@H]3[C@H]4CC[C@H](C4)[C@@H]3[C@@H](C)[C@H]2c2ccco2)cc1	82	–	·	·	–	·	–	–
O=C(CCCOc1ccccc1)Nc1ccc(Cl)c(S(=O)(=O)N2CCOCC2)c1	–	–	·	·	–	·	–	–
COc1cccc(S(=O)(=O)NCc2ccc(C(=O)Nc3cccc(Cl)c3)cc2)c1	45	–	–	–	–	–	–	–
CCOc1ccccc1N1CCN(C(=O)c2ccc(S(=O)(=O)Nc3ccccc3)cc2)CC1	45	–	·	·	–	·	41	–
O=C(CSCc1cccc(CSCC(=O)Nc2ccc3ccccc3c2)n1)Nc1ccc2ccccc2c1	–	–	–	–	–	·	31	–
Cc1ccc(NC(=O)NCCCN2CCOCC2)cc1	–	–	–	–	–	–	·	·
O=C(O)c1cccc(S(=O)(=O)NNc2ccccc2C(F)(F)F)c1	–	–	·	–	–	·	·	·
Cc1ccc(CNC(=O)c2ccc(CS(=O)(=O)c3ccccc3C)o2)cc1	–	–	·	–	–	·	·	·
CCOC(=O)N1CCc2c(sc3c2c(=O)n(Cc2ccccc2)c(=O)n3Cc2ccc(C)cc2)C1	–	–	–	–	–	–	·	·
OCCSc1ncnc2c1oc1ccccc12	–	–	–	–	–	–	·	·
Fc1ccc(NC(=S)Nc2ccc(F)c(Cl)c2)cc1Cl	–	–	–	–	–	–	37	61

Compound activity deposited in PubChem BioAssay by several laboratories.
